Laboratory results published in ChEMBL document CHEMBL3785077 (J Med Chem, 2016).
Activity calls are given as the source filed them. The calls are words filed in the database; no cut-off is given here.

Experiments:
Cholinesterase [1] = target: T1, Cholinesterase (Equus caballus, UniProt P81908); assay: Inhibition of equine serum butyrylcholinesterase using […] as substrate preincubated for 30 mins followed by substrate addition measured after 2.5 mins by Ellman's spectrophotometric method
Procedure, shortened: (§1)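 Ellman assay at 25 °C in phosphate buffer pH 8.0. Enzyme (AChE from human erythrocytes, BChE from equine or human serum; 2.5 units/mL stock with 2 mg/mL BSA) and DTNB (0.3 mM in assay) preincubated with compound from ethanol stocks (1 nM−1 mM in assay). Ethanol control, triplicates, IC50 from activity vs log concentration.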

Acetylcholinesterase [2] = target: T2, Acetylcholinesterase (Homo sapiens, UniProt P22303); assay: Inhibition of human acetylcholinesterase using […] as substrate at 100 uM preincubated for 4.5 mins followed by substrate addition measured after 2.5 mins by Ellman's spectrophotometric method
T2 sequence (P22303 whole entry): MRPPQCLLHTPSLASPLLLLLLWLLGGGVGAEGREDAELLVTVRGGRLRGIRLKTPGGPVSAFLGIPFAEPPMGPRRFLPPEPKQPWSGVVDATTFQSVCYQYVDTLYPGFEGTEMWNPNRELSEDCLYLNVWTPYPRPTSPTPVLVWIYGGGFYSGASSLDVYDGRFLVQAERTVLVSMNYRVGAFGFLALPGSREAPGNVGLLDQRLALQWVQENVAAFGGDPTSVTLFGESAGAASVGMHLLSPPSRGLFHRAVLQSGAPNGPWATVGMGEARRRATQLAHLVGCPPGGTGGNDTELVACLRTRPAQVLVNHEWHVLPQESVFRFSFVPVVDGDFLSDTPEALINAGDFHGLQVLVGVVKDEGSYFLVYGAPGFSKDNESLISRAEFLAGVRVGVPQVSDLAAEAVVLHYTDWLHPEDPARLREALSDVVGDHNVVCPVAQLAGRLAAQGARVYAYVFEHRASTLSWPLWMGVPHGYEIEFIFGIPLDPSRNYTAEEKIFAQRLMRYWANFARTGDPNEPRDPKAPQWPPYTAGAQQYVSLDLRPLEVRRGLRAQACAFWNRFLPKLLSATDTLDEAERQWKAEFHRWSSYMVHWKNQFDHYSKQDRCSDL

[3] = target: Cholinesterase (Equus caballus) (UniProt P81908); assay: (§2) Pseudo-irreversible inhibition of equine serum butyrylcholinesterase assessed as apparent affinity between enzyme and inhibitor at equilibrium state using p-nitrophenyl butyrate as substrate preincubated for 5 to 40 mins followed by substrate addition by double reciprocal plot analysis
Cholinesterase (Equus caballus), sequence (P81908 whole entry): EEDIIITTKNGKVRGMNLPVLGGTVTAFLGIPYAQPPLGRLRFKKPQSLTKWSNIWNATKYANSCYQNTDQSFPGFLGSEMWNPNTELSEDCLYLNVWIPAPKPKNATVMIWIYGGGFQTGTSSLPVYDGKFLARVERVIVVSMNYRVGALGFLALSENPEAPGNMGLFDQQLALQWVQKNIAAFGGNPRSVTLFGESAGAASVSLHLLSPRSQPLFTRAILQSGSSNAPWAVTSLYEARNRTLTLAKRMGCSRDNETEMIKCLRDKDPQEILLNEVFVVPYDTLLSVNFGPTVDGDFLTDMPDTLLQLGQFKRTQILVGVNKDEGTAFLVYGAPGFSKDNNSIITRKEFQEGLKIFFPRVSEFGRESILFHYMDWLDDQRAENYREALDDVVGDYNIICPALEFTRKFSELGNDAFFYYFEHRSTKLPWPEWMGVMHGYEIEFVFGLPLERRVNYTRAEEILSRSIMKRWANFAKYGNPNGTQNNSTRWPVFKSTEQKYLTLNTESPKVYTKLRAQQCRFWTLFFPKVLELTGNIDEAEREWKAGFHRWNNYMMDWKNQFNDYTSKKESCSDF

[4] = target: Cholinesterase (Equus caballus) (UniProt P81908); assay: Pseudo-irreversible inhibition of equine serum butyrylcholinesterase assessed as carbamoylation rate of inhibitor from reversible enzyme inhibitor complex to carbamoylated enzyme using p-nitrophenyl butyrate as substrate preincubated for 5 to 40 mins followed by substrate addition by double reciprocal plot analysis
[5] = target: Cholinesterase (Equus caballus) (UniProt P81908); assay: as §2, with “assessed as ratio of carbamoylation rate of inhibitor to apparent affinity” for “assessed as apparent affinity”
Cholinesterase [6] = target: T1, Cholinesterase; assay: Inhibition of equine serum butyrylcholinesterase using […] as substrate preincubated for 4.5 mins followed by substrate addition measured after 2.5 mins by Ellman's spectrophotometric method
Procedure, shortened: as §1, with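 “assay). Acetyl- or butyrylthiocholine added (452 μM in assay), absorbance at 412 nm after 2.5 min.” for “assay).”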

Acetylcholinesterase [7] = target: T2, Acetylcholinesterase; assay: Inhibition of human acetylcholinesterase using […] as substrate preincubated for 4.5 mins followed by substrate addition measured after 2.5 mins by Ellman's spectrophotometric method
Procedure, shortened: as §1, with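 “assay). Acetyl- or butyrylthiocholine added (452 μM in assay), absorbance at 412 nm after 2.5 min.” for “assay).”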

[8] = Antioxidant activity assessed as trolox equivalents of AAPH radical scavenging activity preincubated for 15 mins followed by AAPH addition measured every 60 secs for 90 mins by ORAC assay; format: physicochemical; conditions: 1.5 h
Procedure, shortened: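 ORAC-FL: compound (1−5 μM) with fluorescein (300 nM final) in 75 mM phosphate buffer pH 7.4, 15 min at 37 °C, then AAPH (12 mM final). Fluorescence read every 60 s for 90 min (ex 485/em 535 nm). […] Samples in quadruplicate, ≥4 independent runs.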

[9] = Neurotoxicity against mouse HT22 cells assessed as cell viability up to 10 uM after 24 hrs by MTT assay; format: toxicity, cell-based, HT-22; conditions: read-out: Activity
Procedure, shortened: (§3)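 Murine hippocampal HT-22 cells in high-glucose DMEM with 10% heat-inactivated FCS, 37 °C, 5% CO2. […] MTT 3 h, SDS lysis, absorbance at 560 nm, viability as % of untreated cells.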

HT-22 [10] = assay: Neuroprotective activity against glutamate-induced oxycytotic cell death in mouse HT22 cells assessed as cell viability at 5 to 25 uM after 24 hrs by MTT assay; format: functional, cell-based; procedure, shortened: as §3
Acetylcholinesterase [11] = target: T2, Acetylcholinesterase; assay: Inhibition of human acetylcholinesterase using […] as substrate at 10 uM preincubated for 4.5 mins followed by substrate addition measured after 2.5 mins by Ellman's spectrophotometric method
[12] = Neurotoxicity against mouse HT22 cells assessed as cell viability at 1 and 5 uM after 24 hrs by MTT assay; format: toxicity, cell-based; conditions: ht-22, 24 h
Procedure, shortened: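 HT-22 murine hippocampal cells grown in high-glucose DMEM plus 10% heat-inactivated FCS at 37 °C, 5% CO2. After 24 h culture in plates, treated 24 h with compound (DMSO ≤0.1% final) without glutamate. Viability read by MTT (3 h), SDS lysis buffer pH 4.1, absorbance at 560 nm, given as percent of untreated control.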

HT-22 [13] = assay: Neuroprotective activity against glutamate-induced oxycytotic cell death in mouse HT22 cells assessed as cell viability at 5 uM after 24 hrs by MTT assay; format: functional, cell-based
Procedure, shortened: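 Murine hippocampal HT-22 cells in high-glucose DMEM with 10% heat-inactivated FCS, 37 °C, 5% CO2. […] MTT (4 mg/mL in PBS, diluted 1:10 in medium) for 3 h, lysis in 10% SDS pH 4.1, absorbance 560 nm; viability as % of untreated cells.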

Acetylcholinesterase [14] = target: T2, Acetylcholinesterase; assay: Inhibition of human acetylcholinesterase using […] as substrate at 500 uM preincubated for 4.5 mins followed by substrate addition measured after 2.5 mins by Ellman's spectrophotometric method
Acetylcholinesterase [15] = target: T2, Acetylcholinesterase; assay: Inhibition of human acetylcholinesterase using […] as substrate at 50 uM preincubated for 4.5 mins followed by substrate addition measured after 2.5 mins by Ellman's spectrophotometric method

T1 sequence (P81908 whole entry): as above

SMILES: CCCCCCCNC(=O)Oc1ccc2nc(-c3ccccc3)ncc2c1
- IC50 (Cholinesterase [1]): 1800 nM
- inhibition (Acetylcholinesterase [2]): 22%
- K [3]: 1060 nM
- K [4]: 0.14 min⁻¹
- Ratio [5]: 0.13 µM⁻¹ min⁻¹

SMILES: CCCCCCCNC(=O)Oc1ccc2c(c1)CN(C)C(c1ccncc1)N2C (configuration not stated)
- IC50 (Cholinesterase [1]): 723 nM
- inhibition (Acetylcholinesterase [2]): 16%

SMILES: CN1Cc2cc(O)ccc2N(C)C1c1cccc2ccccc12 (configuration not stated)
- IC50 (Cholinesterase [6]): 2.8 µM
- IC50 (Acetylcholinesterase [7]): 342 µM

SMILES: CCCCCCCNC(=O)Oc1ccc2c(c1)CN(C)C(c1ccc(OC)cc1)N2C (configuration not stated)
- IC50 (Cholinesterase [1]): 875 nM
- inhibition (Acetylcholinesterase [2]): 14%
- K [3]: 1200 nM
- K [4]: 0.24 min⁻¹
- Ratio [5]: 0.2 µM⁻¹ min⁻¹
- Activity [8]: 0.5 equiv
- viability at 24 h [9]: > 80%
- Activity (HT-22 [10]): Active

SMILES: CCCCCCCNC(=O)Oc1ccc2c(c1)CN(C)C(c1ccccc1C)N2C (configuration not stated)
- IC50 (Cholinesterase [1]): 251 nM
- inhibition (Acetylcholinesterase [11]): 18%

SMILES: CN1Cc2cc(O)ccc2N(C)C1c1ccccc1 (configuration not stated)
- IC50 (Cholinesterase [6]): 39.9 µM
- IC50 (Acetylcholinesterase [7]): 327 µM
- Activity [8]: 3 equiv
- Activity [12]: Non-toxic
- Activity (HT-22 [13]): Active

SMILES: CCCCCCCNC(=O)Oc1ccc2c(c1)CN(C)C(c1cccc(C)c1)N2C (configuration not stated)
- IC50 (Cholinesterase [1]): 199 nM
- inhibition (Acetylcholinesterase [2]): 27%

SMILES: Cc1cccc(C2N(C)Cc3cc(O)ccc3N2C)c1 (configuration not stated)
- IC50 (Cholinesterase [6]): 17.4 µM
- IC50 (Acetylcholinesterase [7]): 437 µM

SMILES: CCCCCCCNC(=O)Oc1ccc2c(c1)CN(C)C(c1ccc(C(F)(F)F)cc1)N2C (configuration not stated)
- IC50 (Cholinesterase [1]): 2700 nM
- inhibition (Acetylcholinesterase [2]): 59%
- K [3]: 756 nM
- K [4]: 0.05 min⁻¹
- Ratio [5]: 0.07 µM⁻¹ min⁻¹

SMILES: Oc1ccc2nc(-c3ccccc3)ncc2c1
- IC50 (Cholinesterase [6]): 98.1 µM
- inhibition (Acetylcholinesterase [14]): 20%

SMILES: CCCCCCCNC(=O)Oc1ccc2c(c1)CN(C(C)C)C(c1ccccc1)N2C (configuration not stated)
- IC50 (Cholinesterase [1]): 21 nM
- inhibition (Acetylcholinesterase [2]): 33%
- K [3]: 186 nM
- K [4]: 0.16 min⁻¹
- Ratio [5]: 0.86 µM⁻¹ min⁻¹

SMILES: CCCCCCCNC(=O)Oc1ccc2c(c1)CN(C)C(c1ccccc1Cl)N2C (configuration not stated)
- IC50 (Cholinesterase [1]): 474 nM
- inhibition (Acetylcholinesterase [11]): 48%

SMILES: COc1cccc(C2N(C)Cc3cc(O)ccc3N2C)c1 (configuration not stated)
- IC50 (Cholinesterase [6]): 7.8 µM
- inhibition (Acetylcholinesterase [14]): 61%

SMILES: CCCCCCCNC(=O)Oc1ccc2c(c1)CN(C)C(c1cccnc1)N2C (configuration not stated)
- IC50 (Cholinesterase [1]): 565 nM
- inhibition (Acetylcholinesterase [2]): 18%

SMILES: CN1Cc2cc(O)ccc2N(C)C1c1ccc(Cl)cc1 (configuration not stated)
- IC50 (Cholinesterase [6]): 13.8 µM
- IC50 (Acetylcholinesterase [7]): 236 µM

SMILES: CN1Cc2cc(O)ccc2N(C)C1c1ccsc1 (configuration not stated)
- IC50 (Cholinesterase [6]): 194 µM
- inhibition (Acetylcholinesterase [14]): 52%

SMILES: Cc1ccc(C2N(C)Cc3cc(O)ccc3N2C)cc1 (configuration not stated)
- IC50 (Cholinesterase [6]): 22.6 µM
- IC50 (Acetylcholinesterase [7]): 110 µM

SMILES: CCCCCCCNC(=O)Oc1ccc2c(c1)CN(C)C(c1ccsc1)N2C (configuration not stated)
- IC50 (Cholinesterase [1]): 22 nM
- inhibition (Acetylcholinesterase [2]): 13%

SMILES: CCCCCCCNC(=O)Oc1ccc2c(c1)CN(C)C(c1cccc3ccccc13)N2C (configuration not stated)
- IC50 (Cholinesterase [1]): 36200 nM
- inhibition (Acetylcholinesterase [11]): 8%
- K [3]: 15.6 nM
- K [4]: 0.03 min⁻¹
- Ratio [5]: 1.92 µM⁻¹ min⁻¹

SMILES: CN1Cc2cc(O)ccc2N(C)C1c1ccc2ccccc2c1 (configuration not stated)
- IC50 (Cholinesterase [6]): 16.5 µM
- inhibition (Acetylcholinesterase [15]): 9%

SMILES: CN1Cc2cc(O)ccc2N(C)C1c1ccccc1Cl (configuration not stated)
- IC50 (Cholinesterase [6]): 56 µM
- inhibition (Acetylcholinesterase [14]): 60%

SMILES: CCCCCCCNC(=O)Oc1ccc2c(c1)CN(C)C(c1cccc(Cl)c1)N2C (configuration not stated)
- IC50 (Cholinesterase [1]): 96 nM
- inhibition (Acetylcholinesterase [2]): 39%
- K [3]: 227 nM
- K [4]: 0.16 min⁻¹
- Ratio [5]: 0.7 µM⁻¹ min⁻¹

SMILES: CCCN1Cc2cc(O)ccc2N(C)C1c1ccccc1 (configuration not stated)
- IC50 (Cholinesterase [6]): 22.8 µM
- IC50 (Acetylcholinesterase [7]): 279 µM

SMILES: CN1Cc2cc(O)ccc2N(C)C1c1ccoc1 (configuration not stated)
- IC50 (Cholinesterase [6]): 196 µM
- IC50 (Acetylcholinesterase [7]): 342 µM
